Laboratory results as given in ChEMBL document CHEMBL4028898, “Structure-Activity Relationships of 6- and 8-Gingerol Analogs as Anti-Biofilm Agents” (J Med Chem, 2017).
Calls of active or inactive are those of the source. No cut-off for these calls is given here.

What was measured:
Pseudomonas aeruginosa [1] = assay: Antagonist activity at Pseudomonas aeruginosa LasR expressed in Escherichia coli DH5alpha assessed as inhibition of protein interaction with OdDHL at 1 to 10 uM after 1.5 hrs by beta-galactosidase reporter gene assay
Outline: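 E. coli DH5α reporter carrying pJN105L (LasR) and pSC11 (lasI::lacZ); overnight culture with 10 µg/mL gentamicin and 50 µg/mL ampicillin diluted 1:100 in LB, used at OD595 0.3. Incubated with compound, OdDHL and 0.4% arabinose at 37 °C for 1.5 hr. β-galactosidase read by luminescence; RLU ratio = luminescence/OD595 ×100.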

Pseudomonas aeruginosa [2] = assay: Growth inhibition of Pseudomonas aeruginosa PA14 at 100 uM after 24 hrs
Outline: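 P. aeruginosa PA14 overnight culture (OD595 1.0), 5% dilution with compound (0–100 µM), grown in 96-well plates at 37 °C for 24 h; growth read as OD595.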

Pseudomonas aeruginosa [3] = assay: Inhibition of static biofilm formation of Pseudomonas aeruginosa PA14 assessed as level of biofilm formation at 10 uM after 24 hrs by crystal violet staining-based assay relative to control; assay type: functional; parameters: scale not given: the % may be the effect or the level left
Outline: (§1)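 PA14 overnight culture (OD595 1.0) diluted 1:20 in AB medium, pH 7.5, with compound (0–100 µM), in borosilicate bottles, static at 37 °C for 24 hr.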

Pseudomonas aeruginosa [4] = assay: Inhibition of dynamic biofilm formation of Pseudomonas aeruginosa PA14 assessed as biofilm volume up to 10 uM after 48 hrs by Ruby/ConA staining-based assay (reference value: 23.1 +/- 1.8 um'3/um'2); assay type: functional
Outline: (§2)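 Glass slides seeded 24 h at 37 °C, static, with PA14 (OD595 1.0) in AB medium, then placed in a drip-flow reactor fed with AB medium plus compound (0–10 µM) at 0.3 mL/min, 37 °C, 48 hr. PBS-washed biofilm stained 15 min with FITC-ConA (carbohydrate) and SYPRO Ruby (protein); CLSM at 20×; volume (µm³/µm²) and average thickness quantified by Comstat2.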

Pseudomonas aeruginosa [5] = assay: Inhibition of dynamic biofilm formation of Pseudomonas aeruginosa PA14 assessed as biofilm thickness up to 10 uM after 48 hrs by Ruby/ConA staining-based assay (reference value: 34.5 +/- 1.3 um); assay type: functional; outline: as §2
Pseudomonas aeruginosa [6] = assay: Inhibition of dynamic biofilm formation of Pseudomonas aeruginosa PA14 at 10 uM after 48 hrs by Ruby/ConA staining-based confocal laser scanning microscopic method; assay type: functional; outline: as §2
Pseudomonas aeruginosa [7] = assay: Inhibition of static biofilm formation of Pseudomonas aeruginosa PA14 at 10 uM after 24 hrs by crystal violet staining-based assay; assay type: functional; outline: as §1
Pseudomonas aeruginosa [8] = assay: Reversible binding affinity to Pseudomonas aeruginosa LasR expressed in Escherichia coli DH5alpha at 1 uM after 1.5 hrs in presence of OdDHL by beta-galactosidase reporter gene assay
Outline: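 LasR reporter in E. coli DH5α (pJN105L + pSC11) with 0.4% arabinose, 37 °C, 1.5 hr. Compound at 1 µM tested against OdDHL at 0, 0.1, 1, 10 and 100 µM, compared with no-compound control. β-galactosidase luminescence divided by OD595.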

Pseudomonas aeruginosa [9] = assay: Inhibition of dynamic biofilm formation of Pseudomonas aeruginosa PA14 assessed as volume of carbohydrates in biofilm up to 10 uM after 48 hrs by Ruby/ConA staining-based assay relative to control; assay type: functional; parameters: scale not given: the % may be the effect or the level left; outline: as §2
Pseudomonas aeruginosa [10] = assay: Inhibition of dynamic biofilm formation of Pseudomonas aeruginosa PA14 assessed as volume of proteins in biofilm up to 10 uM after 48 hrs by Ruby/ConA staining-based assay relative to control; assay type: functional; parameters: scale not given: the % may be the effect or the level left; outline: as §2
Pseudomonas aeruginosa [11] = assay: Agonist activity at Pseudomonas aeruginosa LasR expressed in Escherichia coli DH5alpha at 10 uM after 1.5 hrs by beta-galactosidase reporter gene assay
Pseudomonas aeruginosa [12] = assay: Inhibition of static biofilm formation of Pseudomonas aeruginosa PA14 at 100 uM after 24 hrs by crystal violet staining-based assay; assay type: functional; outline: as §1

inhibition (Pseudomonas aeruginosa [1]) | SMILES | inhibition (Pseudomonas aeruginosa [7]) | also measured
Active | CCCCCCC[C@@H](O)CC(=O)CCc1ccc(O)c(OC)c1 | – | growth inhibition (GI) (Pseudomonas aeruginosa [2]): Non-Toxic; Activity (Pseudomonas aeruginosa [3]): 72%; Activity (Pseudomonas aeruginosa [4]): 9.7 um3/um2; Activity (Pseudomonas aeruginosa [5]): 13.9 um; inhibition (Pseudomonas aeruginosa [6]): Active
Active | CCCCCCCC(O)CC(=O)CCc1ccc(OC)c(OC)c1 (stereo not drawn) | – | –
Active | CCCCCCC[C@@H](O)CC(=O)/C=C/c1ccc(O)c(OC)c1 | Active | growth inhibition (GI) (Pseudomonas aeruginosa [2]): Non-Toxic; Activity (Pseudomonas aeruginosa [8]): Active; Activity (Pseudomonas aeruginosa [4]): 7.4 um3/um2; Activity (Pseudomonas aeruginosa [5]): 10.3 um; Activity (Pseudomonas aeruginosa [9]): 47 - 74%; Activity (Pseudomonas aeruginosa [10]): 23 - 56%; inhibition (Pseudomonas aeruginosa [6]): Active
Active | CCCCCC(O)CC(=O)CCc1ccc(F)c(OC)c1 (stereo not drawn) | Active | –
Active | CCCCCCCC(=O)/C=C/c1ccc(O)c(OC)c1 | Active | –
Active | CCCCCCCC(O)CC(=O)CCc1ccc(O)c(OCC)c1 (stereo not drawn) | – | –
Active | CCCCCCCC(O)CC(=O)CCc1ccc(O)c(OC)c1 (stereo not drawn) | – | Activity (Pseudomonas aeruginosa [11]): inactive
Active | CCCCCCCC(O)CC(=O)CCc1ccc(O)cc1 (stereo not drawn) | Active | –
Active | CCCCCCCC(O)CC(=O)CCc1ccccc1 (stereo not drawn) | – | –
Active | CCCCCC(O)CC(=O)CCc1ccc(F)cc1 (stereo not drawn) | Active | –
Active | CCCCC[C@H](O)CC(=O)CCc1ccc(O)c(OC)c1 | Active | –
Active | CCCCCC(O)CC(=O)CCc1cccc(OC)c1 (stereo not drawn) | – | –
Active | CCCCCC(O)CC(=O)/C=C/c1ccc(O)c(OC)c1 (stereo not drawn) | – | –

Further lines, the molecule ahead of its results:

SMILES | inhibition (Pseudomonas aeruginosa [1]) | inhibition (Pseudomonas aeruginosa [7]) | also measured
CCCCCCC[C@H](O)CC(=O)CCc1ccc(O)c(OC)c1 | Active | – | Activity (Pseudomonas aeruginosa [3]): 100%; Activity (Pseudomonas aeruginosa [4]): 17 um3/um2; Activity (Pseudomonas aeruginosa [5]): 17 um; inhibition (Pseudomonas aeruginosa [6]): Active
CCCCCCC(O)CC(=O)CCc1ccc(O)c(OC)c1 (stereo not drawn) | Active | – | Activity (Pseudomonas aeruginosa [11]): inactive
CCCCCCCC(O)CC(=O)CCc1cccc(OC)c1 (stereo not drawn) | Active | – | –
CCCCCCCCCC(O)CC(=O)CCc1ccc(O)c(OC)c1 (stereo not drawn) | Active | – | inhibition (Pseudomonas aeruginosa [12]): Active; growth inhibition (GI) (Pseudomonas aeruginosa [2]): Toxic; Activity (Pseudomonas aeruginosa [11]): inactive
CCCCCCCC(=O)CCc1ccc(O)c(OC)c1 | Active | Active | –
CCCCCCCC(O)CC(=O)CCc1ccc(F)c(OC)c1 (stereo not drawn) | Active | Active | –
CCCCC(O)CC(=O)CCc1ccc(O)c(OC)c1 (stereo not drawn) | Active | – | Activity (Pseudomonas aeruginosa [11]): inactive
CCCCCCCC(O)CC(=O)CCc1ccc(F)cc1 (stereo not drawn) | Active | Active | –
CCCCCCCCC(O)CC(=O)CCc1ccc(O)c(OC)c1 (stereo not drawn) | Active | – | inhibition (Pseudomonas aeruginosa [12]): Active; growth inhibition (GI) (Pseudomonas aeruginosa [2]): Toxic; Activity (Pseudomonas aeruginosa [11]): inactive
CCCCCC(O)CC(=O)CCc1ccccc1 (stereo not drawn) | Active | – | –
CCCC(O)CC(=O)CCc1ccc(O)c(OC)c1 (stereo not drawn) | Active | – | Activity (Pseudomonas aeruginosa [11]): inactive
CCCCCC(O)CC(=O)CCc1ccc(O)c(OC)c1 (stereo not drawn) | Active | – | Activity (Pseudomonas aeruginosa [11]): inactive
CCCCCC(O)CC(=O)CCc1ccc(O)cc1 (stereo not drawn) | Active | Active | –
CCCCCCCC(O)CC(=O)/C=C/c1ccc(O)c(OC)c1 (stereo not drawn) | Active | – | –
CCCCCCCCCC(=O)/C=C/c1ccc(O)c(OC)c1 | Active | Active | –
CCCCCCCCCC(=O)CCc1ccc(O)c(OC)c1 | Active | Active | –
